# Test results published in PubChem BioAssay AID463104 (Sanford-Burnham Center for Chemical Genomics, 2010).
# Hit rate of the full screen: of about 330,000 compounds, about 1,100 (0.33%) were called active.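 The calls were made as follows: active = versus positive control, 20 µM dose yields 30% or more activation; inactive = the rest.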 Many of the other results were omitted from the sample, so actives are more common in it than they were.
# Assay: IRE1-XBP1 pathway stimulators – cell-based, CHO-XBP1 luciferase reporter, luminescence, uHTS, primary screen (AID 463104);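 also: 100% = tunicamycin at 10 µg/mL and 0% = DMSO only wells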
# Conditions: IRE1-XBP1 UPR activation, at 20 µM, active compounds read high, percent of tunicamycin response, DMSO as zero
# In short: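 Material: CHO-XBP1 cells stably carrying IRE1-XBP1-driven luciferase reporter | Medium: F12 with 10% serum | Compound dosing: 20 µM single concentration, DMSO 1% | Incubation: Overnight seeding at 37 °C, 6 h compound treatment at 37 °C | Detection: Steady-Glo luminescence read | Read-out basis: % activation of reporter signal versus tunicamycin and DMSO controls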
row,SMILES,activation
1,COc1ccccc1C(=O)NCCC(=O)NCC(c1ccco1)N1CCCCC1 (configuration not stated),-0.9% (inactive)
2,CCOC(=O)N1CCN(C(=O)c2nn(-c3ccc(C)cc3)c(=O)c3c2c2ccccc2n3C)CC1,34.3% (active)
3,Cc1ccc(C(=O)N/C(=C/c2ccc(-c3cccc([N+](=O)[O-])c3)o2)C(=O)NCCCN(C)C)cc1,0.17% (inactive)
4,Cc1ccc(Cc2cnc(NC(=O)/C(C#N)=C/c3ccc(-c4cccc([N+](=O)[O-])c4)o3)s2)cc1,131% (active)
5,Cc1[nH]c(=O)c(C(=O)/C=C/c2ccccc2)c2c1CCCC2,-0.32% (inactive)
6,Nc1nc(NCC2CCCO2)nc(Nc2ccccc2F)c1[N+](=O)[O-] (configuration not stated),1.61% (inactive)
7,N#Cc1c(N)nc2c3c(sc(=N)c2c1N)NC(=O)CC3c1ccccc1Cl (configuration not stated),31.5% (active)
8,Nc1nc(Nc2ccccc2F)nc(NC2CCCCC2)c1[N+](=O)[O-],11.1% (inactive)
9,Cc1cccc(NC(=O)CSC(N)=O)c1C,0.46% (inactive)
10,CCCc1cc(=O)[nH]c2nnc(SCC(=O)Nc3nnc(SCC)s3)n12,-0.61% (inactive)
11,c1ccc(-c2ccnc3nc(-n4cccc4)nn23)cc1,0.42% (inactive)
12,CSc1ccccc1NC(=O)C(C)N1C(=O)c2ccccc2S1(=O)=O (configuration not stated),0.16% (inactive)
13,Cc1ccc(OCC(=O)Nc2ccc(C(=O)O)cc2NC(=O)COc2ccc(C)c(C)c2)cc1C,-6.86% (inactive)
14,CCCCC(O)(CCCC)C(=O)NN(C(=O)CCl)c1ccccc1,-0.49% (inactive)
15,Cc1c(Br)c([N+](=O)[O-])nn1C(C)C(=O)Nc1nccs1 (configuration not stated),-1.86% (inactive)
16,CCOC1CCCCC1NS(=O)(=O)c1ccc(Cl)cc1 (configuration not stated),-1.12% (inactive)
17,c1ccc(-c2csc(N3CCc4ccccc4C3)n2)cc1,2.31% (inactive)
18,COc1cc(N=Cc2c(O)c3ccccc3oc2=O)c(OC)cc1Cl,-0.88% (inactive)
19,N#C/C(=C\c1ccc(O)c(O)c1)C(=O)NCc1ccccc1,21.5% (inactive)
20,OCCNc1nc(Nc2ccc(Cl)c(Cl)c2)nc2ccccc12,46.6% (active)
21,Cc1cccc(OCCCC(=O)Nc2ccc(S(=O)(=O)N3CCCC3)cc2)c1,-0.19% (inactive)
22,O=C(NCC(=O)N1CCN(c2ncc(C(F)(F)F)cc2Cl)CC1)c1ccc(Br)o1,-1.88% (inactive)

row,SMILES,activation
1,CCOC(=O)/C=c1\s/c(=C\c2ccc(C#N)cc2)c(=O)n1CC(=O)Nc1cccc(C)c1C,217% (active)
2,O=C(CNC(=O)c1cccnc1)N/N=C/c1cc(Br)c(O)c(Br)c1,-5.3% (inactive)
3,COc1cc(OC)c(C(=O)OC(C)C(=O)Nc2cc(C(F)(F)F)ccc2Cl)cc1OC (configuration not stated),1.27% (inactive)
4,CN(c1ccccc1)S(=O)(=O)c1cccc(NC(=O)Cc2ccc(Cl)cc2)c1,-1.79% (inactive)
5,CCOc1ccccc1C(=O)NC1CC2CCCC(C1)N2Cc1ccccc1 (configuration not stated),2.18% (inactive)
6,COc1cc(NC(=O)c2cncc(-c3ccc(C#N)cc3)c2)cc(C(=O)Nc2cccc(C(F)(F)F)c2)c1,125% (active)
7,CC(C)(C)OC(=O)C[C@H]1C/C=C\C[C@@H](CC(=O)N[C@H](CO)Cc2ccccc2)C(=O)NC[C@@H](c2ccccc2)OC1=O,5.5% (inactive)
8,CCOC(=O)N1CCN(C(=O)c2n[nH]c(=O)c3ccccc23)CC1,-2.8% (inactive)
9,N#CCC(=O)N/N=C/c1cn(Cc2ccc3ccccc3c2)c2ccccc12,77.3% (active)
10,COc1ccc(CNC(=O)CCC(=O)Nc2nnc(C(C)C)s2)cc1,2.87% (inactive)
11,Nc1ccc(S(=O)(=O)Nc2nccc(/C=C/c3ccc(Br)s3)n2)cc1,-1.07% (inactive)
12,O=C(NCC1(N2CCCCC2)CCCCC1)c1ccc(NS(=O)(=O)c2ccc(F)cc2)cc1,0.16% (inactive)
13,COc1ccccc1N(CC(=O)N/N=C(\C)c1ccccc1O)S(=O)(=O)c1ccc(C)cc1,-4.87% (inactive)
14,CCCCCCCCCCOC(=O)Cn1c(COc2cccc(OC)c2)[n+](C)c2ccccc21,20.9% (inactive)
15,CC(C)(C)n1nc(Cc2cccc3ccccc23)c(C#N)c1N,3.6% (inactive)
16,CCOC(=O)/C=C/c1ccc(C(F)(F)F)cc1S(=O)(=O)NC(C)(C)C,3.87% (inactive)
17,COc1ccc(NC(=O)/C(C#N)=C\c2cc(OC)c(OCc3ccc(C(=O)O)cc3)cc2Br)cc1,-2.72% (inactive)
18,COc1ccc(-c2ccc(CCC(=O)O)n2-c2ccc(O)cc2)cc1,-1.71% (inactive)
19,CC(=O)NC(CC(=O)Nc1cccc(S(=O)(=O)N2CCCC2)c1)c1ccccc1 (configuration not stated),-4.34% (inactive)
20,O=C(COC(=O)/C=C/c1cn(-c2ccccc2)nc1-c1cccnc1)Nc1ccc(Cl)cc1Cl,43.9% (active)
21,CC(=O)N1CCC(N(C(=O)Nc2ccc(Cl)cc2)C(C)C)CC1,2% (inactive)
22,COc1ccc(S(=O)(=O)N(CC(=O)N/N=C/c2ccccc2C(=O)O)c2ccccc2OC)cc1,-1.28% (inactive)

row,SMILES,activation
1,C=CCN(CC=C)S(=O)(=O)c1ccc(C(=O)Nc2nc3c(s2)CCc2ccccc2-3)cc1,35.1% (active)
2,Oc1ccc(Br)cc1/C=N/Nc1ccccn1,88.3% (active)
3,Cc1ccc(NC(=O)c2ccc(Oc3ncccn3)cc2)cc1,0.13% (inactive)
4,CC(C)Oc1ccc(S(=O)(=O)N2CCOCC2)cc1NC(=O)C1CSC2(C)CCC(=O)N12 (configuration not stated),-2.58% (inactive)
5,CNc1nc(Nc2ccc(C)c(Cl)c2)nc(N)c1[N+](=O)[O-],10.8% (inactive)
6,O=C1CSC2=NCN(c3ccccc3)CN12,1.38% (inactive)
7,CCSc1nnc(-c2cc3c(s2)-c2ccccc2CC3)o1,3.74% (inactive)
8,O=S(=O)(c1ccc(-c2ccno2)s1)N1CCCCC1,-1.02% (inactive)
9,O=C(Nc1nnc(-c2ccccc2F)s1)c1ccccc1F,4.27% (inactive)
10,O=C(COC(=O)c1ccccn1)Nc1cccc2ccccc12,-3.78% (inactive)
11,CSc1nc2c(c(=O)[nH]1)C(c1cccc(Cl)c1Cl)CC(=O)N2 (configuration not stated),-1.96% (inactive)
12,COc1ccc(C2=NN(C(=O)c3ccccc3C(=O)O)C(c3ccccc3O)C2)cc1 (configuration not stated),-1.79% (inactive)
13,C=CC[C@@H](CC(=O)N[C@@H](CO)Cc1ccccc1)C(=O)N[C@H](COC(=O)[C@H](CC=C)CC(=O)OC(C)(C)C)Cc1ccccc1,32.4% (active)
14,O=C(COc1ccc(Cl)cc1)Nc1ccc2oc(=O)ccc2c1,-0.7% (inactive)
15,COCCNC(=O)c1ccc2c(c1)ncn2-c1ccc(C)c(Cl)c1,-1.46% (inactive)
16,CCOC(=O)N1CCN(C(=O)Cn2cnc3ccccc3c2=O)CC1,-3.17% (inactive)
17,CCCc1nc2ccccc2c(=O)n1NC(=O)c1c(O)c2ccccc2[nH]c1=O,-2.34% (inactive)
18,Cc1cc(NC(=O)COc2ccccc2C#N)no1,6.89% (inactive)
19,CCC1(CC)Cc2ccccc2-c2nc(CCl)[nH]c(=O)c21,45.2% (active)
20,CCN1C(=NCCc2cccnc2)N[C@@H](c2ccccc2)[C@H](C(=O)OC)[C@H]1C,0.09% (inactive)
21,Cc1cc(NC(=O)CSc2nc3ccccc3n2CC(C)C)no1,-4.54% (inactive)
22,COc1ccc(-c2c(NC(=O)c3ccco3)oc3ccc(Cl)cc3c2=O)cc1,-2.76% (inactive)

row,SMILES,activation
1,Cc1cc(C)c(C#N)c(SCC(=O)Nc2ccccc2)n1,-0.84% (inactive)
2,C=CCO/N=C(\C)c1c(O)c(C)c(-c2ccccc2)n(-c2ccccc2)c1=O,-1.96% (inactive)
3,CN(C)c1ccc(NC(=O)c2ccncc2)c2ccccc12,-0.55% (inactive)
4,CN(C)C(=O)CCc1ccc2c3c([nH]c2c1)[C@]1(C)[C@@H](C(=O)N2CCCCC2)C[C@H](CC(=O)NCCC2=CCCCC2)C(=O)N1CC3,-0.99% (inactive)
5,CCCc1nc2c(c(=O)c3ccccc3n2C)c(=O)n1C1CCCCCC1,32.4% (active)
6,CCOC(=O)N1CCC(O)(c2cc(C)c(C)cc2C)CC1,0.36% (inactive)
7,Cc1ccc(SC(=O)COc2ccc(C)c(C)c2)cc1,65.8% (active)
8,Cc1cccc(NC(=O)c2ccc(S(=O)(=O)N(C)c3ccccc3)cc2)n1,-2.2% (inactive)
9,CC(=O)N1CC(C)c2scc(C)[n+]2-c2ccccc21 (configuration not stated),-0.83% (inactive)
10,CCc1nn(-c2cc(Oc3cccc4ccccc34)nc(-c3ccccc3)n2)c(N)c1C#N,79.6% (active)
11,COc1ccc(NC(=O)CN(C)C(=O)/C=C/c2cn(Cc3ccccc3)nc2-c2cccnc2)cc1,-0.51% (inactive)
12,Cn1c(SCC(=O)N/N=C/c2ccc(O)c(O)c2)nc2ccccc21,20.8% (inactive)
13,Cc1ccc(C)c(NC(=O)CN(C)C(=O)c2ccc3ncsc3c2)c1,-1.06% (inactive)
14,Nc1nc(CC(=O)CSc2ccc(Cl)cc2)nc(Nc2ccc(F)cc2)n1,75% (active)
15,O=C(Nc1ccc2nc3n(c(=O)c2c1)CCCCC3)c1ccccc1Cl,45.2% (active)
16,CCN(CC(=O)NCC(=O)Nc1cccc(C)c1C)Cc1ccccc1,-5.66% (inactive)
17,COCCN1C(=O)N[C@@H](CCc2ccccc2)[C@H](C(C)=O)[C@H]1C,0.9% (inactive)
18,CC(C)(C)c1cc(P(=O)(c2ccccc2)c2ccccc2)ccc1O,-1.41% (inactive)
19,COc1ccccc1N=C(C)C1=C(O)COC1=O,0.65% (inactive)
20,Cc1cc2c(C)nc(N/N=C/c3ccccc3)nc2o1,4.19% (inactive)
21,CN(c1cccc(NC(=O)Nc2ccc(Cl)cc2)c1)S(C)(=O)=O,33.6% (active)
